The results in this text go back to ChEMBL document CHEMBL1681713, “Lead detoxification activities and ADMET hepatotoxicities of a class of novel 5-(1-carbonyl-L-amino-acid)-2,2-dimethyl-[1,3]dithiolane-4-carboxylic acids” (Bioorg Med Chem Lett, 2011).

Series [1] relates to Brain. Kind of series: Toxicity in mouse assessed as effect on iron level in brain per gram of organ at 0.4 mmol/kg, ip qd for 5 days. It counts as organism-based. The following applies: in vivo, 120 h.
The test system of the next series is Femur. Kind of series: Detoxification activity against lead-induced toxicity in mouse assessed as reduction lead level in femurs per gram of organ at 0.4 mmol/kg, ip qd for 5 days measured 24 hrs last post dose by synchrotron X-ray fluorescence analysis. It counts as functional. In a few lines: (§1)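 Lead-loaded mice were given normal saline vehicle (negative control) or test agent at 0.2, 0.4 or 0.6 mmol/kg. Lead was measured in liver, kidney, left femur and brain and reported as mean ± SD µg Pb/g organ against the NS group.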

Series [2] concerns Brain. Kind of series: Detoxification activity against lead-induced toxicity in mouse assessed as reduction lead level in brain per gram of organ at 0.4 mmol/kg, ip qd for 5 days measured 24 hrs last post dose by synchrotron X-ray fluorescence analysis. The format is functional. In a few lines: as §1
Series [3] deals with Kidney. Kind of series: Detoxification activity against lead-induced toxicity in mouse assessed as reduction lead level in kidney per gram of organ at 0.4 mmol/kg, ip qd for 5 days measured 24 hrs last post dose by synchrotron X-ray fluorescence analysis. It counts as functional. The essentials:
as §1

For series [4], the system named is Liver. Kind of series: Detoxification activity against lead-induced toxicity in mouse assessed as reduction lead level in liver per gram of organ at 0.4 mmol/kg, ip qd for 5 days measured 24 hrs last post dose by synchrotron X-ray fluorescence analysis. It counts as functional. In a few lines:
as §1

A short description of series [5]: Detoxification activity against lead-induced toxicity in mouse assessed as reduction lead level in feces at 0.4 mmol/kg, ip qd for 5 days measured 24 hrs last post dose by synchrotron X-ray fluorescence analysis. It counts as functional. The essentials:
(§2)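 Lead-loaded mice were given normal saline vehicle, DL-penicillamine or NaDMS (positive controls), or test agent, each at 0.4 mmol/kg; n = 12 per group. Lead was measured in feces and urine and reported as mean ± SD µg Pb/g excrement against the NS group.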

A short description of series [6]: Detoxification activity against lead-induced toxicity in mouse assessed as reduction lead level in urine at 0.4 mmol/kg, ip qd for 5 days measured 24 hrs last post dose by synchrotron X-ray fluorescence analysis. The format is functional. In a few lines: as §2
Series [7] deals with Brain. Kind of series: Toxicity in mouse assessed as effect on copper level in brain per gram of organ at 0.4 mmol/kg, ip qd for 5 days. The format is organism-based. Particulars: in vivo, 120 h.
Series [8] relates to Brain. Kind of series: Toxicity in mouse assessed as effect on zinc level in brain per gram of organ at 0.4 mmol/kg, ip qd for 5 days. The format is organism-based. The following applies: in vivo, 120 h.
Series [9] concerns Brain. Kind of series: Toxicity in mouse assessed as effect on manganese level in brain per gram of organ at 0.4 mmol/kg, ip qd for 5 days. The format is organism-based. Particulars: in vivo, 120 h.
Series [10] deals with Brain. Kind of series: Toxicity in mouse assessed as effect on calcium level in brain per gram of organ at 0.4 mmol/kg, ip qd for 5 days. It counts as organism-based. The following applies: in vivo, 120 h.
The test system of series [11] is Liver. Kind of series: Toxicity in mouse assessed as effect on iron level in liver per gram of organ at 0.4 mmol/kg, ip qd for 5 days. The format is organism-based. Particulars: in vivo, 120 h.
Series [12] has as its system Liver. Kind of series: Toxicity in mouse assessed as effect on copper level in liver per gram of organ at 0.4 mmol/kg, ip qd for 5 days. The format is organism-based. The following applies: in vivo, 120 h.
Series [13] relates to Liver. Kind of series: Toxicity in mouse assessed as effect on zinc level in liver per gram of organ at 0.4 mmol/kg, ip qd for 5 days. Particulars: in vivo, 120 h. It counts as organism-based.
In series [14] the test system is Liver. Kind of series: Toxicity in mouse assessed as effect on manganese level in liver per gram of organ at 0.4 mmol/kg, ip qd for 5 days. The following applies: in vivo, 120 h. The format is organism-based.
Series [15] relates to Liver. Kind of series: Toxicity in mouse assessed as effect on calcium level in liver per gram of organ at 0.4 mmol/kg, ip qd for 5 days. It counts as organism-based. The following applies: in vivo, 120 h.
For series [16], the system named is Kidney. Kind of series: Toxicity in mouse assessed as effect on iron level in kidney per gram of organ at 0.4 mmol/kg, ip qd for 5 days. It counts as organism-based. The following applies: in vivo, 120 h.
Series [17] deals with Kidney. Kind of series: Toxicity in mouse assessed as effect on copper level in kidney per gram of organ at 0.4 mmol/kg, ip qd for 5 days. It counts as organism-based. Particulars: in vivo, 120 h.
In series [18] the test system is Kidney. Kind of series: Toxicity in mouse assessed as effect on zinc level in kidney per gram of organ at 0.4 mmol/kg, ip qd for 5 days. The format is organism-based. Particulars: in vivo, 120 h.
Series [19] has as its system Kidney. Kind of series: Toxicity in mouse assessed as effect on manganese level in kidney per gram of organ at 0.4 mmol/kg, ip qd for 5 days. The following applies: in vivo, 120 h. The format is organism-based.
For series [20], the system named is Kidney. Kind of series: Toxicity in mouse assessed as effect on calcium level in kidney per gram of organ at 0.4 mmol/kg, ip qd for 5 days. The format is organism-based. Particulars: in vivo, 120 h.
For the next series, the system named is Mus musculus. Kind of series: Toxicity in mouse assessed as change in bodyweight at 0.4 mmol/kg, ip qd for 5 days. It counts as organism-based. The following applies: in vivo, 120 h. In a few lines:
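Lead-loaded mice were given normal saline vehicle or test agent at 0.4 mmol/kg. Body weights were recorded and compared with the NS group to assess growth.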

SMILES strings stand for the structures.

As for `CC1(C)SC(C(=O)O)C(C(=O)N[C@@H](CO)C(=O)O)S1` (some centres not stated), the Activity in the series on Brain [1] stood at 56.47 µg/g; with Femur it was 14.7 µg/g; in the series on Brain [2], 1.05 µg/g; in the series with Kidney [3] it was 6.43 µg/g; with Liver [4], 3.21 µg/g; in series [5] it was 4.41 µg/g. Moreover, the Activity worked out at 2.83 µg/g in series [6]; 2.39 µg/g in the series with Brain [7]; 34.09 µg/g in the series on Brain [8]; 0.78 µg/g in the series on Brain [9]; 68.08 µg/g in the series on Brain [10]; 153.39 µg/g in the series with Liver [11]. The Activity in the series with Liver [12] is 3.73 µg/g; in the series with Liver [13], 37 µg/g; in the series on Liver [14] it was 1.37 µg/g; in the series with Liver [15] it was 59.65 µg/g; with Kidney [16] it was 93.69 µg/g; in the series on Kidney [17], 3.73 µg/g. Besides, the Activity in the series with Kidney [18] stood at 28.1 µg/g; in the series on Kidney [19], 1.42 µg/g; with Kidney [20], 75.89 µg/g; in the series with Mus musculus, 31.5 g.
In the case of `CC1(C)SC(C(=O)O)C(C(=O)N[C@@H](Cc2c[nH]c3ccccc23)C(=O)O)S1` (some centres not stated), the Activity with Brain [1] was found to be 56.94 µg/g; with Femur, 17.66 µg/g; in the series on Brain [2], 1.21 µg/g; in the series on Kidney [3] it was 7.5 µg/g; in the series with Liver [4], 5.59 µg/g; in series [5], 4.14 µg/g. The Activity in [6] worked out at 2.84 µg/g; in the series on Brain [7] it was 2.39 µg/g; in the series with Brain [8], 33.04 µg/g; in the series with Brain [9] it was 0.78 µg/g; in the series on Brain [10], 69.35 µg/g; in the series on Liver [11] it was 153.84 µg/g. In addition, the Activity came to 3.76 µg/g with Liver [12]; 36.96 µg/g in the series with Liver [13]; 1.4 µg/g in the series with Liver [14]; 59.69 µg/g with Liver [15]; 93.07 µg/g in the series with Kidney [16]; 3.69 µg/g with Kidney [17]. Further, the Activity with Kidney [18] worked out at 27.99 µg/g; in the series with Kidney [19] it was 1.4 µg/g; in the series with Kidney [20], 76.92 µg/g; in the series on Mus musculus, 30.8 g.
As to `CC1(C)SC(C(=O)O)C(C(=O)N[C@@H](CCC(N)=O)C(=O)O)S1` (some centres not stated), the Activity in the series on Brain [1] turned out to be 57.66 µg/g; in the series on Femur it was 14.59 µg/g; in the series with Brain [2] it was 1.02 µg/g; in the series with Kidney [3] it was 6.86 µg/g; in the series on Liver [4], 3.07 µg/g; in series [5], 4.5 µg/g. Further, the Activity in [6] was found to be 2.89 µg/g; in the series with Brain [7] it was 2.64 µg/g; in the series with Brain [8] it was 34.68 µg/g; in the series with Brain [9], 0.69 µg/g; in the series with Brain [10] it was 71.82 µg/g; in the series on Liver [11] it was 153.02 µg/g. In addition, the Activity in the series on Liver [12] is 3.76 µg/g; with Liver [13] it was 37.85 µg/g; in the series with Liver [14], 1.37 µg/g; in the series on Liver [15] it was 59.07 µg/g; in the series on Kidney [16] it was 94.48 µg/g; with Kidney [17] it was 3.59 µg/g. Moreover, the Activity in the series on Kidney [18] came to 28.09 µg/g; in the series with Kidney [19], 1.33 µg/g; in the series with Kidney [20] it was 76.93 µg/g; in the series on Mus musculus, 29.6 g.
Consider `CC1(C)SC(C(=O)O)C(C(=O)N[C@@H](Cc2ccccc2)C(=O)O)S1` (some centres not stated), for which the Activity in the series on Brain [1] turned out to be 56.31 µg/g; in the series with Femur, 16.75 µg/g; in the series with Brain [2], 1.11 µg/g; in the series on Kidney [3], 6.61 µg/g; in the series with Liver [4] it was 4.6 µg/g; in series [5], 4.85 µg/g. The Activity in series [6] came out at 1.72 µg/g; with Brain [7], 2.59 µg/g; in the series with Brain [8] it was 34.51 µg/g; in the series with Brain [9], 0.75 µg/g; in the series on Brain [10], 69.84 µg/g; in the series with Liver [11], 154.97 µg/g. Moreover, the Activity in the series with Liver [12] was 3.63 µg/g; with Liver [13], 36.69 µg/g; in the series with Liver [14] it was 1.31 µg/g; with Liver [15], 60.61 µg/g; in the series with Kidney [16], 94.82 µg/g; with Kidney [17] it was 3.59 µg/g. Besides, the Activity in the series on Kidney [18] came to 27.57 µg/g; with Kidney [19] it was 1.43 µg/g; in the series with Kidney [20], 76.76 µg/g; in the series on Mus musculus, 29.9 g.
As to `CC(C)C[C@H](NC(=O)C1SC(C)(C)SC1C(=O)O)C(=O)O` (some centres not stated), the Activity came to 57.49 µg/g in the series with Brain [1]; 16.33 µg/g in the series with Femur; 1.44 µg/g with Brain [2]; 7.32 µg/g with Kidney [3]; 3.64 µg/g with Liver [4]; 3.99 µg/g in series [5]. Also, the Activity in series [6] was found to be 3.44 µg/g; in the series on Brain [7] it was 2.6 µg/g; in the series on Brain [8] it was 32.49 µg/g; in the series on Brain [9] it was 0.7 µg/g; in the series with Brain [10], 69.29 µg/g; in the series with Liver [11] it was 153.8 µg/g. The Activity amounted to 3.59 µg/g with Liver [12]; 37.88 µg/g with Liver [13]; 1.41 µg/g in the series with Liver [14]; 59.8 µg/g in the series with Liver [15]; 93.02 µg/g in the series on Kidney [16]; 3.65 µg/g in the series with Kidney [17]. For the same molecule, the Activity with Kidney [18] was determined as 26.99 µg/g; with Kidney [19] it was 1.41 µg/g; in the series with Kidney [20], 76.48 µg/g; in the series with Mus musculus, 29.7 g.
Take `CC1(C)SC(C(=O)O)C(C(=O)NCC(=O)O)S1` (configuration not stated): the Activity in the series with Brain [1] worked out at 57.03 µg/g; in the series with Femur it was 20.82 µg/g; in the series with Brain [2], 1.39 µg/g; in the series on Kidney [3], 6.68 µg/g; in the series with Liver [4] it was 3.29 µg/g; in [5] it was 4.53 µg/g. For the same molecule, the Activity in [6] came to 2.07 µg/g; with Brain [7] it was 2.5 µg/g; in the series on Brain [8], 34.31 µg/g; in the series with Brain [9], 0.74 µg/g; in the series with Brain [10], 71.4 µg/g; in the series with Liver [11] it was 154.3 µg/g. Moreover, the Activity turned out to be 3.58 µg/g in the series on Liver [12]; 36.35 µg/g in the series with Liver [13]; 1.29 µg/g in the series with Liver [14]; 60.01 µg/g in the series on Liver [15]; 94.4 µg/g with Kidney [16]; 3.62 µg/g in the series with Kidney [17]. Further, the Activity was 27.68 µg/g in the series on Kidney [18], 1.31 µg/g in the series on Kidney [19], 76.17 µg/g in the series on Kidney [20] and 30.4 g in the series on Mus musculus.
